# Reference: ChEMBL document CHEMBL5674883, “The Heterochromatin Landscape in Migrating Cells and the Importance of H3K27me3 for Associated Transcriptome Alterations” (Cells, 2018)
# Legend:
# Type in all cases: cell-based
# [1] = molecular target: T1, RNA polymerase II (Mus musculus) (UniProt P08775+Q8CFI7+P97760+A0A3Q4L2S8+Q80UW8+P61219+P62488+Q923G2+P60898+O08740+Q63871+P62876); assay: Inhibition of RNA polymerase II in mouse B16-F1 migrating cells assessed as fold change in Plekha2-RNA stability at 0.1 mM measured by […] analysis relative to control cells
# [2] = molecular target: T1, RNA polymerase II (Mus musculus); assay: Inhibition of RNA polymerase II in mouse B16-F1 migrating cells assessed as fold change in Galk1-RNA stability at 0.1 mM measured by ChIP-seq analysis relative to control cells
# [3] = molecular target: T1, RNA polymerase II (Mus musculus); assay: Inhibition of RNA polymerase II in mouse B16-F1 migrating cells assessed as fold change in Larp4-RNA stability at 0.1 mM measured by ChIP-seq analysis relative to control cells
# [4] = molecular target: T1, RNA polymerase II (Mus musculus); assay: Inhibition of RNA polymerase II in mouse B16-F1 migrating cells assessed as fold change in Bpnt1-RNA stability at 0.1 mM measured by […] analysis relative to control cells
# [5] = molecular target: T1, RNA polymerase II (Mus musculus); assay: Inhibition of RNA polymerase II in mouse B16-F1 migrating cells assessed as fold change in Kif18a-RNA stability at 0.1 mM measured by ChIP-seq analysis relative to control cells
# [6] = molecular target: T1, RNA polymerase II (Mus musculus); assay: Inhibition of RNA polymerase II in mouse B16-F1 migrating cells assessed as fold change in Tbp-RNA stability at 0.1 mM measured by […] analysis relative to control cells
# [7] = molecular target: T1, RNA polymerase II (Mus musculus); assay: Inhibition of RNA polymerase II in mouse B16-F1 migrating cells assessed as fold change in Rassf2-RNA stability at 0.1 mM measured by […] analysis relative to control cells
# [8] = molecular target: T1, RNA polymerase II (Mus musculus); assay: Inhibition of RNA polymerase II in mouse B16-F1 migrating cells assessed as fold change in Dido1-RNA stability at 0.1 mM measured by […] analysis relative to control cells
# In short: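 Mouse B16-F1 melanoma cells grown to confluence on fibronectin in DMEM/10% FCS at 37 °C, 7% CO2. Migration induced by multiple scratches and 3 h incubation; unscratched controls. DRB 0.1 mM added 3 h before lysis. RNA from poly A-selected mRNA was sequenced (RNA-seq, three replicates per DRB group). Fold change computed for DRB-treated migrating vs DRB-treated control cells; cutoffs fold change >1.3, FDR <0.05.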
# [9] = molecular target: T1, RNA polymerase II (Mus musculus); assay: Inhibition of RNA polymerase II in mouse B16-F1 migrating cells assessed as fold change in Arpc4-RNA stability at 0.1 mM measured by […] analysis relative to control cells
# [10] = molecular target: T1, RNA polymerase II (Mus musculus); assay: Inhibition of RNA polymerase II in mouse B16-F1 migrating cells assessed as fold change in Agps-RNA stability at 0.1 mM measured by […] analysis relative to control cells
# [11] = molecular target: T1, RNA polymerase II (Mus musculus); assay: Inhibition of RNA polymerase II in mouse B16-F1 migrating cells assessed as fold change in Mapre3-RNA stability at 0.1 mM measured by ChIP-seq analysis relative to control cells
# [12] = molecular target: T1, RNA polymerase II (Mus musculus); assay: Inhibition of RNA polymerase II in mouse B16-F1 migrating cells assessed as fold change in Rpl7-RNA stability at 0.1 mM measured by […] analysis relative to control cells
# [13] = molecular target: T1, RNA polymerase II (Mus musculus); assay: Inhibition of RNA polymerase II in mouse B16-F1 migrating cells assessed as fold change in BC004004-RNA stability at 0.1 mM measured by […] analysis relative to control cells
# [14] = molecular target: T1, RNA polymerase II (Mus musculus); assay: Inhibition of RNA polymerase II in mouse B16-F1 migrating cells assessed as fold change in Alg2-RNA stability at 0.1 mM measured by […] analysis relative to control cells
# [15] = molecular target: Histone-lysine N-methyltransferase EZH2 (Mus musculus) (UniProt Q61188); assay: Inhibition of EZH2 in mouse B16-F1 migrating cells assessed as fold change in H3K27me3-buffered regulated 1810058I24Rik-mRNA expression at 3 uM measured by ChIP-seq analysis relative to control cells
# In short: (§1)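 Confluent B16-F1 cells on fibronectin-coated plates, cultured at 37 °C and 7% CO2, were scratched at multiple sites to induce migration. They were then held 3 h in growth medium containing 3 µM GSK343, with the inhibitor added 3 h before lysis. Unscratched cells served as controls. Poly A mRNA was analysed by RNA-seq (n=3 GSK343, n=5 controls). Linear models removed batch effects, and buffered genes were those altered only under GSK343 (FDR <0.05, fold change >1.3).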
# [16] = molecular target: Histone-lysine N-methyltransferase EZH2 (Mus musculus) (UniProt Q61188); assay: Inhibition of EZH2 in mouse B16-F1 migrating cells assessed as fold change in H3K27me3-buffered regulated Map3k1-mRNA expression at 3 uM measured by […] analysis relative to control cells; in short: as §1
# [17] = molecular target: Histone-lysine N-methyltransferase EZH2 (Mus musculus) (UniProt Q61188); assay: Inhibition of EZH2 in mouse B16-F1 migrating cells assessed as fold change in H3K27me3-buffered regulated Paxbp1-mRNA expression at 3 uM measured by […] analysis relative to control cells; in short: as §1
# [18] = molecular target: Histone-lysine N-methyltransferase EZH2 (Mus musculus) (UniProt Q61188); assay: Inhibition of EZH2 in mouse B16-F1 migrating cells assessed as fold change in H3K27me3-buffered regulated Pygm-mRNA expression at 3 uM measured by […] analysis relative to control cells; in short: as §1
# [19] = molecular target: Histone-lysine N-methyltransferase EZH2 (Mus musculus) (UniProt Q61188); assay: Inhibition of EZH2 in mouse B16-F1 migrating cells assessed as fold change in H3K27me3-buffered regulated Tfcp2-mRNA expression at 3 uM measured by […] analysis relative to control cells
# In short: (§2)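 Confluent B16-F1 cells on fibronectin-coated plates were scratched at multiple sites, washed once with DMEM and left to migrate 3 h in growth medium (37 °C, 7% CO2); unscratched cells served as control. GSK343 (3 µM) was added 3 h before lysis. Poly A mRNA was sequenced (RNA-seq), with 5 replicates for untreated and 3 for treated cells. Differential expression was called by linear model with batch correction, at FDR <0.05 and fold change ≥1.3.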
# [20] = molecular target: Histone-lysine N-methyltransferase EZH2 (Mus musculus) (UniProt Q61188); assay: Inhibition of EZH2 in mouse B16-F1 migrating cells assessed as fold change in H3K27me3-independent regulated Tmem179-mRNA expression at 3 uM measured by […] analysis relative to control cells; in short: as §2
# [21] = molecular target: Histone-lysine N-methyltransferase EZH2 (Mus musculus) (UniProt Q61188); assay: Inhibition of EZH2 in mouse B16-F1 migrating cells assessed as fold change in H3K27me3-buffered regulated Tead4-mRNA expression at 3 uM measured by […] analysis relative to control cells; in short: as §2
# [22] = molecular target: Histone-lysine N-methyltransferase EZH2 (Mus musculus) (UniProt Q61188); assay: Inhibition of EZH2 in mouse B16-F1 migrating cells assessed as fold change in H3K27me3-buffered regulated Itpk1-mRNA expression at 3 uM measured by […] analysis relative to control cells; in short: as §1
# [23] = molecular target: Histone-lysine N-methyltransferase EZH2 (Mus musculus) (UniProt Q61188); assay: Inhibition of EZH2 in mouse B16-F1 migrating cells assessed as fold change in H3K27me3-buffered regulated Ern1-mRNA expression at 3 uM measured by ChIP-seq analysis relative to control cells; in short: as §1
# [24] = molecular target: Histone-lysine N-methyltransferase EZH2 (Mus musculus) (UniProt Q61188); assay: Inhibition of EZH2 in mouse B16-F1 migrating cells assessed as fold change in H3K27me3-buffered regulated Rassf1-mRNA expression at 3 uM measured by […] analysis relative to control cells; in short: as §1
# Histone-lysine N-methyltransferase EZH2 (Mus musculus), sequence (Q61188 whole entry): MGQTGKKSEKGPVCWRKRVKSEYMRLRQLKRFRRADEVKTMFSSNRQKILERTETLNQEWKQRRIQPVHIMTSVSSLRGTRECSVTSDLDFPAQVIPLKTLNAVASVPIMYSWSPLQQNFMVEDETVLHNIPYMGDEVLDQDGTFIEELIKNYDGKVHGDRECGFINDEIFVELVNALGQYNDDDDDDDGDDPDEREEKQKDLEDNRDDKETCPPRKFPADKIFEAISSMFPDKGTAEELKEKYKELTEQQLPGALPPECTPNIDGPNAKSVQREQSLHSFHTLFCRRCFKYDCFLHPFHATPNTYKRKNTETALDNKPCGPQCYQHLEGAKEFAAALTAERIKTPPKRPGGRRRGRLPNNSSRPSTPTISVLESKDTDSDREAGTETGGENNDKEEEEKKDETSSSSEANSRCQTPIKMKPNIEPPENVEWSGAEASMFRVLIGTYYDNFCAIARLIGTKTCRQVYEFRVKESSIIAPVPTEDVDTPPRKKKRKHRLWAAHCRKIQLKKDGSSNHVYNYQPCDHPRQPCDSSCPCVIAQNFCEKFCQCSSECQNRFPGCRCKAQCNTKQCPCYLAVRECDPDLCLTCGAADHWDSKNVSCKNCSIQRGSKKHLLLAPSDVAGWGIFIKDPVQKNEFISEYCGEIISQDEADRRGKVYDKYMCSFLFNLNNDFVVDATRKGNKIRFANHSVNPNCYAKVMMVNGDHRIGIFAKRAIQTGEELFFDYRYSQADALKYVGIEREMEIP
smiles,measurement,setting,value
OC[C@H]1O[C@@H](n2cnc3cc(Cl)c(Cl)cc32)[C@H](O)[C@@H]1O,log2FC,[1],0.71
same,log2FC,[2],0.67
same,log2FC,[3],-0.9
same,log2FC,[4],-0.48
same,log2FC,[5],-1.13
same,log2FC,[6],-0.56
same,log2FC,[7],-0.48
same,log2FC,[8],-0.53
same,log2FC,[9],0.44
same,log2FC,[10],-0.58
same,log2FC,[11],0.77
same,log2FC,[12],0.41
same,log2FC,[13],0.39
same,log2FC,[14],0.52
CCCc1cc(C)[nH]c(=O)c1CNC(=O)c1cc(-c2ccnc(N3CCN(C)CC3)c2)cc2c1cnn2C(C)C,log2FC,[15],0.47
same,log2FC,[16],-0.53
same,log2FC,[17],-0.55
same,log2FC,[18],0.85
same,log2FC,[19],-0.38
same,log2FC,[20],1.1
same,log2FC,[21],0.38
same,log2FC,[22],0.51
same,log2FC,[23],0.72
same,log2FC,[24],-0.52
